Experimental findings from ChEMBL document CHEMBL1212781, “VIM-19, a metallo-beta-lactamase with increased carbapenemase activity from Escherichia coli and Klebsiella pneumoniae” (2010) are described below.

In brackets after ≈: the same amount, converted by molar mass. Where only a bound is given, the exact number is not on record here.

Common to all, as to assay type: functional
In assay [1] the test system is Escherichia coli. Description: Antimicrobial activity in Escherichia coli J53 strain. In outline:
(§1)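 MICs were determined by Etest on Mueller-Hinton agar plates incubated at 37°C. Susceptibility was interpreted according to CLSI guidelines.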

In assay [2] the test system is Escherichia coli. Description: microbe, parasite or virus in culture. The settings on record: TOP10.
Assay [3] relates to Escherichia coli. Description: microbe, parasite or virus in culture. The settings on record: TOP10. The source holds these as a separate data set.
The subject of assay [4] is Escherichia coli. Briefly: Antimicrobial activity in Escherichia coli TOP10 strain. The procedure, abridged:
as §1

In assay [5] the test system is Escherichia coli. Description: microbe, parasite or virus in culture. The settings on record: TOP10. This is another data set of the same source.
Assay [6] relates to Escherichia coli. Description: microbe, parasite or virus in culture. As to conditions: TOP10. This is another data set of the same source.
Assay [7] concerns Escherichia coli. Briefly: Antimicrobial activity in Escherichia coli J53 transconjugate with Escherichia coli DIH-1 expressing natural plasmid containing beta-lactamase VIM-19. The procedure, abridged:
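Transconjugants came from liquid mating-out at 37°C with azide-resistant E. coli J53 as recipient, selected on agar with amoxicillin (50 μg/ml) plus azide (100 μg/ml). MICs were then read by Etest on Mueller-Hinton agar at 37°C and interpreted per CLSI.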

Assay [8] concerns Klebsiella pneumoniae. Briefly: Antimicrobial activity in Klebsiella pneumoniae DIH-2 clinical isolate expressing beta-lactamase VIM-19 by Etest.
Assay [9] relates to Escherichia coli. Briefly: Antimicrobial activity in Escherichia coli DIH-1 expressing beta-lactamase VIM-19 by Etest. The procedure, abridged:
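MICs read by Etest on Mueller-Hinton agar incubated at 37°C. Susceptibility was categorized according to CLSI guidelines. Transconjugants were obtained in E. coli J53 by liquid mating at 37°C, with selection on agar containing amoxicillin (50 μg/ml) and azide (100 μg/ml).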

In the case of `C[C@@H](O)[C@H]1C(=O)N2C(C(=O)O)=C(S[C@@H]3CN[C@H](C(=O)Nc4cccc(C(=O)O)c4)C3)[C@H](C)[C@H]12`, the MIC in [1] is 0.006 µg/mL (≈ 0.0126 µM); in [2], 2 µg/mL (≈ 4.21 µM); in [3] it was 0.125 µg/mL (≈ 0.263 µM); in assay [4] it was 0.006 µg/mL (≈ 0.0126 µM); in assay [5], 2 µg/mL (≈ 4.21 µM); in [6], 0.125 µg/mL (≈ 0.263 µM). Also, the MIC in [7] turned out to be 1.5 µg/mL (≈ 3.15 µM); in assay [8], 16 µg/mL (≈ 33.6 µM); in assay [9], 16 µg/mL (≈ 33.6 µM).
Regarding `C[C@H]1[C@H](NC(=O)/C(=N\OC(C)(C)C(=O)O)c2csc(N)n2)C(=O)N1S(=O)(=O)O` [AZTREONAM], the MIC was found to be 0.12 µg/mL (≈ 0.276 µM) in [3] and 4 µg/mL (≈ 9.19 µM) in [9].
As for `CO/N=C(\C(=O)N[C@@H]1C(=O)N2C(C(=O)O)=C(COC(C)=O)CS[C@H]12)c1csc(N)n1` [CEFOTAXIME], the MIC in assay [1] is 0.12 µg/mL (≈ 0.263 µM); in [2] it was 64 µg/mL (≈ 141 µM); in [3], 64 µg/mL (≈ 141 µM); in [4], 0.12 µg/mL (≈ 0.263 µM); in assay [5], 64 µg/mL (≈ 141 µM); in assay [6], 32 µg/mL (≈ 70.3 µM). In addition, the results for the MIC in [7], in [8] and in [9] were 64 µg/mL (≈ 141 µM), > 512 µg/mL and > 512 µg/mL, respectively.
Take `CO[C@@]1(NC(=O)Cc2cccs2)C(=O)N2C(C(=O)O)=C(COC(N)=O)CS[C@@H]21` [CEFOXITIN]: the MIC in [1] was 4 µg/mL (≈ 9.36 µM); in assay [2] it was 256 µg/mL (≈ 599 µM); in assay [3], 256 µg/mL (≈ 599 µM); in assay [4], 4 µg/mL (≈ 9.36 µM); in assay [5] it was 256 µg/mL (≈ 599 µM); in [6] it was 256 µg/mL (≈ 599 µM). In addition, the MIC is 256 µg/mL (≈ 599 µM) in assay [7], > 512 µg/mL in assay [8] and > 512 µg/mL in assay [9].
Regarding `CO/N=C(\C(=O)N[C@@H]1C(=O)N2C(C(=O)[O-])=C(C[n+]3cccc4c3CCC4)CS[C@H]12)c1csc(N)n1` [CEFPIROME], the MIC in assay [1] is 0.12 µg/mL (≈ 0.233 µM); in [2], 2 µg/mL (≈ 3.89 µM); in [3] it was 32 µg/mL (≈ 62.2 µM); in [4] it was 0.06 µg/mL (≈ 0.117 µM); in assay [5] it was 2 µg/mL (≈ 3.89 µM); in assay [6], 32 µg/mL (≈ 62.2 µM). The MIC in assay [7] worked out at 2 µg/mL (≈ 3.89 µM); in [8] it was 64 µg/mL (≈ 124 µM); in assay [9] it was 32 µg/mL (≈ 62.2 µM).
As for `CC(C)(O/N=C(\C(=O)N[C@@H]1C(=O)N2C(C(=O)[O-])=C(C[n+]3ccccc3)CS[C@H]12)c1csc(N)n1)C(=O)O` [CEFTAZIDIME], the MIC is 0.06 µg/mL (≈ 0.11 µM) in assay [1]; 32 µg/mL (≈ 58.5 µM) in assay [2]; 512 µg/mL (≈ 937 µM) in [3]; 0.06 µg/mL (≈ 0.11 µM) in assay [4]; 32 µg/mL (≈ 58.5 µM) in assay [5]; 512 µg/mL (≈ 937 µM) in assay [6]. The values for the MIC in assay [7], in [8] and in assay [9] were 32 µg/mL (≈ 58.5 µM), 128 µg/mL (≈ 234 µM) and > 512 µg/mL, respectively.
In the case of `CO/N=C(\C(=O)N[C@@H]1C(=O)N2C(C(=O)O)=C(COC(N)=O)CS[C@H]12)c1ccco1` [CEFUROXIME], the MIC in assay [1] is 4 µg/mL (≈ 9.43 µM); in assay [2], > 512 µg/mL; in assay [4] it was 2 µg/mL (≈ 4.71 µM); in assay [5], > 512 µg/mL; in [7] it was > 512 µg/mL; in assay [8] it was > 512 µg/mL. In addition, the MIC in assay [9] was > 512 µg/mL.
In the case of `C[C@@H](O)[C@H]1C(=O)N2C(C(=O)O)=C(SCCNC=N)C[C@H]12` [IMIPENEM ANHYDROUS], the MIC in assay [7] was 4 µg/mL (≈ 13.4 µM); in [8], 8 µg/mL (≈ 26.7 µM).
As to `C[C@@H](O)[C@H]1C(=O)N2C(C(=O)O)=C(S[C@@H]3CN[C@H](C(=O)N(C)C)C3)[C@H](C)[C@H]12` [MEROPENEM], the MIC turned out to be 0.016 µg/mL (≈ 0.0417 µM) in assay [1]; 1 µg/mL (≈ 2.61 µM) in assay [2]; 0.25 µg/mL (≈ 0.652 µM) in [3]; 0.016 µg/mL (≈ 0.0417 µM) in [4]; 1 µg/mL (≈ 2.61 µM) in assay [5]; 0.25 µg/mL (≈ 0.652 µM) in [6]. Also, the MIC in assay [7] came to 0.5 µg/mL (≈ 1.3 µM); in assay [8], 4 µg/mL (≈ 10.4 µM).
For the compound `CC1(C)S[C@@H]2[C@H](NC(=O)[C@H](C(=O)O)c3ccsc3)C(=O)N2[C@H]1C(=O)O` [TICARCILLIN], the MIC in assay [1] is 4 µg/mL (≈ 10.4 µM); in [2], > 512 µg/mL; in assay [4], 4 µg/mL (≈ 10.4 µM); in assay [5] it was > 512 µg/mL; in assay [7], > 512 µg/mL; in assay [8] it was > 512 µg/mL. In assay [9], the MIC was > 512 µg/mL.
